Experimental data taken from ChEMBL document CHEMBL4715833, “Design, synthesis, in-vitro, in-vivo and in-silico studies of pyrrolidine-2,5-dione derivatives as multitarget anti-inflammatory agents” (Eur J Med Chem, 2020).
pIC50: −log10 of the molar value. Activity calls are given as the source filed them. The calls are words filed in the database; no cut-off is given here.

Key:
[1] = target: T1, Polyunsaturated fatty acid 5-lipoxygenase (Homo sapiens, UniProt P09917); experiment: Inhibition of recombinant human 5LOX expressed in baculovirus infected Sf insect cells using linoleic acid as substrate preincubated for 5 mins followed by substrate addition
T1 sequence (P09917 whole entry): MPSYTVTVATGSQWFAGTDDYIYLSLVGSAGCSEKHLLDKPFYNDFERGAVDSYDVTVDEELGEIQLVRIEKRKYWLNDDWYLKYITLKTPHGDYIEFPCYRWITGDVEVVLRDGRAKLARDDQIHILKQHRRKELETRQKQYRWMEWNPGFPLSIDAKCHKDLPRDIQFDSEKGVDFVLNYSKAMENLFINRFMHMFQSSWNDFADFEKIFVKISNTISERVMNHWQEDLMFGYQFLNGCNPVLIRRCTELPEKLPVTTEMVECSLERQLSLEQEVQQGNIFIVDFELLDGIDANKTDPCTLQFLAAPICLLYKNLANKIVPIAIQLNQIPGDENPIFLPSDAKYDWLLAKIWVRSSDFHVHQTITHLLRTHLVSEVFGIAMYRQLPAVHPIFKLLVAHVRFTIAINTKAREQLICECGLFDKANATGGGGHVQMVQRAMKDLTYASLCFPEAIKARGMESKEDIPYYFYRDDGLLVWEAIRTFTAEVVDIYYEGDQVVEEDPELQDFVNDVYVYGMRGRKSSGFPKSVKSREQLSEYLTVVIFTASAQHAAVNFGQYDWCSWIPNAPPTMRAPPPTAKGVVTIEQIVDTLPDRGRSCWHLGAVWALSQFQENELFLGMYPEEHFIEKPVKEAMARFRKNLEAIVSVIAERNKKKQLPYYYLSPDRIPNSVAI

[2] = Inhibition of trypsin (unknown origin) using casein as substrate preincubated for 5 mins followed by substrate addition and measured after 20 mins; design: species or system Homo sapiens
Summary of the method: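 Trypsin 0.06 mg/ml in 20 mM Tris-HCl pH 7.4 with compound at 31.25–1000 µg/ml, 5 min at 37 °C. 0.8% (w/v) casein added, 20 min further, stopped with 70% perchloric acid. After centrifugation, supernatant absorbance read at 217 nm against buffer blank. % inhibition against control; IC50 from plot; three runs.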

[3] = Acute toxicity in Swiss albino mouse assessed as change in clinical sign of eyes at 1000 mg/kg, ip administered as single dose measured after 4 hrs; type: organism-based; conditions: in vivo
Summary of the method: (§1)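 Swiss albino mice of either sex (30-35 g), kept at 22-25 °C on a 12 h light/dark cycle with free food and water. Single i.p. dose; controls received normal saline 10 mL/kg. Animals were watched at random for allergic or abnormal behavioural signs during the first 4 h.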

[4] = Acute toxicity in Swiss albino mouse assessed as change in clinical sign of mucus membrane at 1000 mg/kg, ip administered as single dose measured after 4 hrs; type: organism-based; conditions: in vivo; summary of the method: as §1
[5] = Acute toxicity in Swiss albino mouse assessed as clinical changes in skin at 1000 mg/kg, ip administered as single dose measured after 4 hrs; type: organism-based; conditions: in vivo; summary of the method: as §1
[6] = Acute toxicity in Swiss albino mouse assessed as clinical changes in salivation at 1000 mg/kg, ip administered as single dose measured after 4 hrs; type: organism-based; conditions: in vivo; summary of the method: as §1
[7] = Acute toxicity in Swiss albino mouse assessed as clinical changes in perspiration at 1000 mg/kg, ip administered as single dose measured after 4 hrs; type: organism-based; conditions: in vivo; summary of the method: as §1
[8] = Acute toxicity in Swiss albino mouse assessed as clinical changes in urinary incontinence at 1000 mg/kg, ip administered as single dose measured after 4 hrs; type: organism-based; conditions: in vivo; summary of the method: as §1
[9] = Acute toxicity in Swiss albino mouse assessed as changes in circulatory signs at 1000 mg/kg, ip administered as single dose measured after 4 hrs; type: organism-based; conditions: in vivo; summary of the method: as §1
[10] = Acute toxicity in Swiss albino mouse assessed as change in gait at 1000 mg/kg, ip administered as single dose measured after 4 hrs; type: organism-based; conditions: in vivo; summary of the method: as §1
[11] = Acute toxicity in Swiss albino mouse assessed as convulsion at 1000 mg/kg, ip administered as single dose measured after 4 hrs; type: organism-based; conditions: in vivo; summary of the method: as §1
Mus musculus [12] = experiment: Antiinflammatory activity against carrageenan-induced paw edema in Swiss mouse assessed as inhibition of paw edema at 100 mg/kg administered 30 mins prior to carrageenan challenge and measured after 1 hr by […]-method (reference value: 7.66 +/- 3.753%); type: functional; conditions: 1.5 h, time 90 min
Mus musculus [13] = experiment: Antiinflammatory activity against carrageenan-induced paw edema in Swiss mouse assessed as inhibition of paw edema at 25 mg/kg administered 30 mins prior to carrageenan challenge and measured after 2 hrs by […]-method (reference value: 7.39 +/- 2.475%); type: functional; conditions: time 2.5 hrs
Mus musculus [14] = experiment: Antiinflammatory activity against carrageenan-induced paw edema in Swiss mouse assessed as inhibition of paw edema at 50 mg/kg administered 30 mins prior to carrageenan challenge and measured after 2 hrs by […]-method (reference value: 7.39 +/- 2.475%); type: functional; conditions: time 2.5 hrs
Mus musculus [15] = experiment: Antiinflammatory activity against carrageenan-induced paw edema in Swiss mouse assessed as inhibition of paw edema at 50 mg/kg administered 30 mins prior to carrageenan challenge and measured after 3 hrs by […]-method (reference value: 11.41 +/- 3.069%); type: functional; conditions: time 3.5 hrs
Mus musculus [16] = experiment: Antiinflammatory activity against carrageenan-induced paw edema in Swiss mouse assessed as inhibition of paw edema at 100 mg/kg administered 30 mins prior to carrageenan challenge and measured after 4 hrs by […]-method (reference value: 14.46 +/- 1.568%); type: functional; conditions: time 4.5 hrs
Mus musculus [17] = experiment: Antiinflammatory activity against carrageenan-induced paw edema in Swiss mouse assessed as inhibition of paw edema at 100 mg/kg administered 30 mins prior to carrageenan challenge and measured after 5 hrs by […]-method (reference value: 7.31 +/- 3.204%); type: functional; conditions: time 5.5 hrs
Mus musculus [18] = experiment: Antiinflammatory activity in histamine-induced paw edema in Balb/c mouse assessed as inhibition of paw edema at 100 mg/kg, ip administered 1 hr prior to histamine challenge and measured after 1 hr relative to control; type: functional; conditions: time 2 hrs
Summary of the method: (§2)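 BALB/c mice of either sex (30–35 g), 8 per group, dosed i.p. with 10% DMSO, reference drug or compound (100 mg/kg). After 1 h, subplantar irritant: PGE2 0.01 µg/ml, bradykinin 20 µg/ml, histamine 0.1 ml of 1 mg/ml, or leukotriene 10 µg/ml.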

Mus musculus [19] = experiment: Antiinflammatory activity in histamine-induced paw edema in Balb/c mouse assessed as inhibition of paw edema at 100 mg/kg, ip administered 1 hr prior to histamine challenge and measured after 5 hrs; type: functional, organism-based; conditions: time 6.0 hrs; summary of the method: as §2
Mus musculus [20] = experiment: Antiinflammatory activity in bradykinin-induced paw edema in Balb/c mouse assessed as inhibition of paw edema at 100 mg/kg, ip administered 1 hr prior to bradykinin challenge and measured after 3 hrs relative to control; type: functional; conditions: time 4 hrs; summary of the method: as §2
Mus musculus [21] = experiment: Antiinflammatory activity in PGE2-induced paw edema in Balb/c mouse assessed as inhibition of paw edema at 100 mg/kg, ip administered 1 hr prior to PGE2 challenge and measured after 4 hrs relative to control; type: functional; conditions: time 5 hrs; summary of the method: as §2
[22] = Antiinflammatory activity assessed as inhibition of heat-induced albumin denaturation preincubated for 20 mins followed by heating at 51 degC and measured after 3 mins by UV-vis spectrophotometric method

Row | SMILES | pIC50 [1] | pIC50 [2] | Activity [3] | Activity [4] | Activity [5] | Activity [6] | Activity [7] | Activity [8] | Activity [9] | Activity [10] | Activity [11] | inhibition in vivo at 100 mg/kg (Mus musculus [12]) | inhibition in vivo at 25 mg/kg (Mus musculus [13]) | inhibition in vivo at 50 mg/kg (Mus musculus [14]) | inhibition in vivo at 50 mg/kg (Mus musculus [15]) | inhibition in vivo at 100 mg/kg (Mus musculus [16]) | inhibition in vivo at 100 mg/kg (Mus musculus [17]) | inhibition in vivo at 100 mg/kg (Mus musculus [20]) | other results
1 | Cc1ccc(C(=O)CC2CC(=O)N(c3ccc(S(N)(=O)=O)cc3)C2=O)cc1 (stereo not given) | 6.07 | 4.82 | Non-Toxic | Non-Toxic | Non-Toxic | Non-Toxic | Non-Toxic | Non-Toxic | Non-Toxic | Non-Toxic | Non-Toxic | 55.2% | 53% | 57.3% | 54.2% | 66.1% | 68.2% | 27.1% | inhibition in vivo at 100 mg/kg (Mus musculus [18]): 32.4%; inhibition (Mus musculus [19]): Active
2 | O=C1CCCCC1C1CC(=O)N(Cc2ccccc2)C1=O (stereo not given) | 4.44 | 4.76 | Non-Toxic | Non-Toxic | Non-Toxic | Non-Toxic | Non-Toxic | Non-Toxic | Non-Toxic | Non-Toxic | Non-Toxic | 44.7% | 28.3% | 37.4% | 41.1% | 49.7% | 55.1% | 12.4% | inhibition in vivo at 100 mg/kg (Mus musculus [21]): 64.6%; pIC50 [22]: 4.61
